SF1 activator = activators of human SF-1, primary screen, cell-based, CHO-K1, Gal4-SF-1 LBD, luciferase luminescence. CHO-K1 Gal4-SF-1 LBD luciferase reporter; % increase over DMSO SF-1-specific signal. 65,000 tested, 1.9% active. Steroidogenic factor 1 (Homo sapiens), Q13285. activation, % at 10 µM;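 active = activation above the mean activation of all tested compounds plus 3 SD, cut at about 50% in these data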
Target sequence (Q13285 whole entry, looked up, the tested form may be a part): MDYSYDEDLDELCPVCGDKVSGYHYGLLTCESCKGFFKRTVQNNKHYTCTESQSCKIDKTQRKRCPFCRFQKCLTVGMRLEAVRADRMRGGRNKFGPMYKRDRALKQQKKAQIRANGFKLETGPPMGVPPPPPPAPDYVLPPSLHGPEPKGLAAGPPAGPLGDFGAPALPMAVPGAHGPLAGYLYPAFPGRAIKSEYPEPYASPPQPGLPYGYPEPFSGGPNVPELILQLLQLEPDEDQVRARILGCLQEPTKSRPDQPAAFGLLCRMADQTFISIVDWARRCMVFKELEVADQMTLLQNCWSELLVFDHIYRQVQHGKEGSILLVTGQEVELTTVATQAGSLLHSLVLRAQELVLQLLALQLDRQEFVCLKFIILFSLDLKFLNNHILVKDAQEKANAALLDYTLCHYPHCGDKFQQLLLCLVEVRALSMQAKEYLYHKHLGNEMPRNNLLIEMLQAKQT
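Material: Transient Gal4-SF-1 LBD reporter, CHO-K1 | Input: 4,000 cells/well | Dosing: One dose, 10 µM compound, 1% DMSO | Incubation: 20 h compound treatment, 37 °C | Detection: SteadyLite luciferase luminescence | Evaluation: Percent activation relative to DMSO median and mock-transfected background | Benchmarks: DMSO-treated SF-1-transfected cells as negative, DMSO-treated mock-transfected cells lacking SF-1 as background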
Htt clearance = clearance of mutant huntingtin inclusions, primary screen, imaging, HeLa Exon1htt(103Q)mCFP, confocal imaging | inhibition, % at 1.5 µM | aggregate imaging; zero = plate's median compound well | AID 853, 2007 | 47,000 tested, 0.42% active;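 active = inhibition of aggregate fluorescence above about 70%, also judged a hit by eye on the cell image, limit read from the data, passing the limit was not always enough; inconclusive = no rule stated for this call; inactive = not judged a hit on image review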;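 note: cells exposed to compound for three days before fixation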
M1 ag = M1 muscarinic receptor agonists, primary screen, CHO-M1 cells, Fluo-4 calcium, agonist mode | Muscarinic acetylcholine receptor M1 | Fluo-4 calcium fluorescence; hits give high values | B-score at 10 µM | 64,000 tested, 3% active;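 active = fluorescence rise, raw or as B-score row- and column-corrected plate score, outside the 99.7% band of its plate's samples, either direction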
M1 antag = antagonists of rat M1 muscarinic receptor | CHO-M1 cells, Fluo-4 calcium, ACh EC80 antagonist mode; hits give low values | B-score at 10 µM | 64,000 tested, 3.4% active | AID 628, 2007;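 active = calcium fluorescence response, raw or row-and-column corrected B-score, differing from the plate sample mean either way at a set confidence level, mostly lower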
RORa activator = activators of orphan receptor RORA, primary screen, cell-based, luminescence. CHO-K1 Gal4-RORA LBD luciferase reporter; percent increase over mock-subtracted basal signal. activation, % at 10 µM. 65,000 tested, 1.5% active;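 active = activation above the mean of all tested compounds plus 3 SD, cut at about 49% in these data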
D1 allo mod = D1 CRE-luciferase signal change, two-sided – cell-based, HEK293 D1, dopamine EC30, D1 allosteric modulator project, primary screen; dopamine EC30 potentiation; actives deviate in either direction; B-score at 10 µM; 58,000 tested, 5.9% active; AID 641, 2007;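 active = luminescence count or its row- and column-corrected plate score outside the 99.7% band of the plate's sample wells, on either side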
D1 mod confirm = D1 receptor positive allosteric modulators, retest, confirmation, cell-based, HEK293 D1, CRE-luciferase, duplicate; shares compounds with D1 allo mod; dopamine EC30 potentiation; hits give high values; luminescence at 10 µM; 2,200 tested, 88% active;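 active = luminescence in either of two replicates above the same-plate mean plus 3 SD of the low-dose dopamine control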
D1 no dopamine = D1 receptor agonism without dopamine, confirmation, mechanism study for D1 allosteric modulator project, cell-based, HEK293 D1, CRE-luciferase, secondary assay 1; luminescence at 10 µM; luminescence, no dopamine; hits give high values; 1,900 tested, 0.8% active; AID 646, 2007; shares compounds with D1 allo mod; in the data active = luminescence above about 3900
Isoprot counter = counter-screen for D1 modulators: isoproterenol response in HEK293 cells; shares compounds with D1 allo mod; HEK293 D1 CRE-luciferase, isoproterenol EC30 counter-screen; calls only at 10 µM; 2,200 tested, 63% active;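 active = luminescence in either replicate above plate mean of wells with a partly effective reference agonist dose plus 3 SD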;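 note: isoproterenol raises cAMP through native beta-adrenoceptor Gs so signal bypasses D1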
Each line names hits and unclear results; the compound was inactive in the other large screens (follow-up assays come after a bar, where shown). Compounds with a hit are over-represented: about 11% of the library has one in this group of screens.

O=C(COC(=O)C1CCN(C(=O)c2ccc(Cl)cc2)CC1)c1ccco1	none
CSc1nnc2c3cc(C)ccc3n(Cc3ccccc3)c2n1	D1 allo mod 8.9 (no result: Htt clearance) | D1 mod confirm 14436 | D1 no dopamine inactive | Isoprot counter active
COC(=O)c1c(NC(=O)CN2CCN(C(=O)c3ccco3)CC2)c2c(C)cccc2n1C	none
CCOCCOC(=O)C1=C(C)Nc2ccc(C)cc2S1	D1 allo mod 3.9 (no result: Htt clearance) | D1 mod confirm 7892 | D1 no dopamine inactive | Isoprot counter inactive
CC(C)CCN=Cc1c(O)n(-c2ccccc2)c(=O)c2ccccc12	none (no result: SF1 activator, M1 ag, M1 antag, RORa activator, D1 allo mod)
CCOCC(=O)Nc1nnc(Cc2ccc(OC)c(OC)c2)s1	D1 allo mod 7.8 | D1 mod confirm 12160 | Isoprot counter active
CCOC(=O)c1sc(N)c(C(=O)OCC)c1COC(=O)C1CC(=O)N(Cc2ccco2)C1 (configuration not stated)	D1 allo mod 6.05 | D1 mod confirm 8580 | Isoprot counter active
O=C(c1ccc2c(=O)n(-c3ccccc3)c(=O)[nH]c2c1)N1CCCCC1	none
CCC(C)Sc1nc2c(c(=O)[nH]c(=O)n2C)n1CCc1ccccc1 (configuration not stated)	D1 allo mod 21 | D1 mod confirm 20608 | D1 no dopamine inactive | Isoprot counter active
CCOc1cc(C2C(C#N)=C(N)Oc3n[nH]c(-c4ccccc4)c32)ccc1O (configuration not stated)	D1 allo mod 3.8 (no result: Htt clearance) | D1 mod confirm 5848 | D1 no dopamine inactive | Isoprot counter inactive
CCC(=O)Nc1nn(C)c2nc3c(C)cccc3cc12	none (no result: Htt clearance)
Cc1nc(N2CCOCC2)c2cc(-c3ccccc3)sc2n1	D1 allo mod 7.9 (no result: Htt clearance) | D1 mod confirm 14040 | D1 no dopamine inactive | Isoprot counter active
Cc1nc(OCc2ccccc2)c2sc3nc4c(cc3c2n1)COC(C)(C)C4	none (no result: SF1 activator, M1 ag, M1 antag, RORa activator, D1 allo mod)
COC(=O)c1ccccc1NC(=O)C1CC(=O)N(c2ccc(C)c(C)c2)C1 (configuration not stated)	none (no result: SF1 activator, M1 ag, M1 antag, RORa activator, D1 allo mod)
O=c1cc(C(F)(F)F)nc(-c2ccccc2)[nH]1	none
CCOC(=O)c1ccc2nc(NC(=O)C(C)C)sc2c1	RORa activator 68, D1 allo mod 5.4 (no result: Htt clearance) | D1 mod confirm inactive | D1 no dopamine inactive | Isoprot counter inactive
CCOC(=O)C1CCN(C(=O)c2ccco2)CC1	D1 allo mod 4.4 | D1 mod confirm inactive | D1 no dopamine inactive | Isoprot counter inactive
C=CCNc1nc(-c2ccccc2)nc(-n2ccnc2)n1	D1 allo mod 8.7 | D1 mod confirm 22092 | D1 no dopamine inactive | Isoprot counter active
c1ccc(-c2cccc(-c3ccccn3)n2)nc1	none
CC(C)c1cc(C(=O)Nc2cccc(Cl)c2)no1	none
Cc1ccc(Nc2nc(N)nc(CN3CCN(Cc4ccc5c(c4)OCO5)CC3)n2)cc1Cl	none
Cc1ccc(-c2[nH]nc3c2C(c2ccoc2)C(C#N)=C(N)O3)cc1C (configuration not stated)	D1 allo mod 11 | D1 mod confirm 18284 | D1 no dopamine inactive | Isoprot counter active
CC1(C)C(c2cccs2)=NC(c2ccccc2)N1O (configuration not stated)	D1 allo mod 3.6 (no result: Htt clearance) | D1 mod confirm 9348 | Isoprot counter active
COc1ccc(C2=NOC3(CC(=O)N(c4ccc(C)cc4)C3=O)C2)c(OC)c1 (configuration not stated)	none (no result: Htt clearance)
COc1ccc(OC)c(NC2c3ncccc3C(=O)N2Cc2ccco2)c1 (configuration not stated)	D1 allo mod 8.7 (no result: Htt clearance) | D1 mod confirm 11124 | Isoprot counter active
Cc1ccccc1OCCn1nc(C(=O)O)c2ccccc2c1=O	D1 allo mod 3.9 (no result: Htt clearance) | D1 mod confirm 7632 | D1 no dopamine inactive | Isoprot counter active
CCCC(=O)Nc1c2c(nn1-c1ccc(OC)cc1)CS(=O)C2 (configuration not stated)	D1 allo mod 3.2 (no result: Htt clearance) | D1 mod confirm inactive | D1 no dopamine inactive | Isoprot counter inactive
CCOc1ccccc1C1CC(=O)NC2=C1C(=O)CC(C)(C)C2 (configuration not stated)	D1 allo mod 3.3 (no result: Htt clearance) | D1 mod confirm inactive | D1 no dopamine inactive | Isoprot counter inactive
CC(C)CC1C(C#N)=C(N)Oc2n[nH]c(-c3ccccc3)c21 (configuration not stated)	none (no result: SF1 activator, M1 ag, M1 antag, RORa activator, D1 allo mod)
CC(C)Sc1oc(-c2ccco2)nc1S(=O)(=O)c1ccccc1	D1 allo mod 6.5 (no result: Htt clearance) | D1 mod confirm 19332 | D1 no dopamine inactive | Isoprot counter active
Cc1noc(C)c1CSc1nc2sc(C)c(C)c2c(=O)n1C1CCCC1	D1 allo mod 10 | D1 mod confirm 13364 | D1 no dopamine inactive | Isoprot counter active
COc1ccccc1NCCC(=O)OCC(=O)Nc1ccc(Cl)cn1	none (no result: Htt clearance)
COc1ccccc1NC(=O)CN1CCN(CC(=O)Nc2ccc3c(c2)OCO3)CC1	none (no result: Htt clearance)
CN1CCN(C(=O)Cn2c(=O)oc3cc(S(=O)(=O)NCc4ccccc4)ccc32)CC1	none
COC(=O)c1ccccc1NC(=O)COc1ccccc1	D1 allo mod 5.8 (no result: Htt clearance) | D1 mod confirm 14156 | D1 no dopamine inactive | Isoprot counter active
CCOC(=O)c1sc(=S)n(CC)c1N	D1 allo mod 5.12 (no result: Htt clearance) | D1 mod confirm 10812 | D1 no dopamine inactive | Isoprot counter inactive
COc1cccc(C2CC(c3ccc(C)cc3)Nc3nc(N)nn32)c1 (configuration not stated)	none (no result: Htt clearance)
COCc1c(C(N)=O)nnn1-c1nonc1N	none (no result: D1 allo mod)
Cn1c(=O)n(C)c2cc(NS(=O)(=O)c3ccc4c(c3)CCCC4)ccc21	none
Cc1nc2c(cc(Oc3ccc(S(=O)(=O)N4CCOCC4)cn3)c3ccsc32)s1	SF1 activator 53.4, D1 allo mod 8.47 | D1 mod confirm 12244 | D1 no dopamine inactive | Isoprot counter active
